We go through 2 compounds from ChEMBL document CHEMBL1255448, “The 6-aminoquinolone WC5 inhibits human cytomegalovirus replication at an early stage by interfering with the transactivating activity of viral immediate-early 2 protein” (Antimicrob Agents Chemother, 2010).

For orientation: EC50 means the concentration at which the effect is half-maximal. As a reminder, the IC50 is the midpoint of a concentration-inhibition curve. A word on the EC90: it is the point of the concentration-response curve where the effect stands at 90%.

The source made the active and inactive calls. The rule behind the calls is not given here.

Assay [1] deals with Human betaherpesvirus 5. Kind of assay: Antiviral activity against human cytomegalovirus AD169 infected in human HFF assessed as inhibition of plaque formation by plaque reduction assay. The class given is functional, organism-based. Conditions: Human betaherpesvirus 5, AD169. Put shortly:
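Plaque reduction against AD169 in HFF. EC50 is the concentration giving 50% inhibition of plaque formation, reported as mean ± SD of at least three independent experiments run in duplicate.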
On the technique in general: Plaques are areas of infected cells; plaque reduction assays count them against a control.

Assay [2] in a line: Selectivity index, ratio of CC50 for human HFF to EC50 for human cytomegalovirus AD169. The gist of the method: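 Selectivity index is CC50 from the HFF MTT assay divided by EC50 from the AD169 plaque reduction assay in HFF.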
Assay [3] is described as follows: Inhibition of human cytomegalovirus DNA polymerase catalytic subunit UL54 assessed as incorporation of [3H]dTTP. Set-up: species or system Human betaherpesvirus 5. The gist of the method: (§1)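 Filter-based assay with purified baculovirus-expressed UL54 catalytic subunit, alone or with UL44 accessory subunit. Incorporation of [3H]dTTP into poly(dA)-oligo(dT)12-18 template-primer was measured across serial compound dilutions, with FOS as control. Means ± standard deviations from four independent experiments.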

The nature of assay [4]: Inhibition of human cytomegalovirus DNA polymerase catalytic subunit UL54/UL44 assessed as incorporation of [3H]dTTP. Further details: species or system Human betaherpesvirus 5. Put shortly:
as §1

Assay [5] concerns Human betaherpesvirus 5. Kind of assay: Antiviral activity against human cytomegalovirus AD169 infected in human HFF assessed as virus yield reduction. The class given is functional, organism-based. Conditions: Human betaherpesvirus 5, AD169.
The subject of assay [6] is Human betaherpesvirus 5. Nature of the assay: Antiviral activity against 1 MOI human cytomegalovirus AD169 infected in human HFF assessed as virus yield reduction by yield reduction assay. Type of assay: functional, organism-based. Conditions: Human betaherpesvirus 5, AD169.
For assay [7], the system named is Human betaherpesvirus 5. Nature of the assay: Antiviral activity against 0.1 MOI human cytomegalovirus AD169 infected in human HFF assessed as inhibition of immediate early phase UL122 mRNA expression after 16 hrs by RT-PCR analysis. Type of assay: functional, organism-based. The gist of the method:
(§2)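 HFF seeded at 6×10^5 per well, infected with AD169 at MOI 0.1 PFU/cell, then given 50 µM drug or 0.2% DMSO. ActD 5 µg/ml, CHX 75 µg/ml and FOS 750 µM served as IE, E and L transcription controls. Total RNA was taken at 16 and 48 h p.i.; 1 µg was reverse-transcribed with random hexamers and MuLV RT. PCR used UL122/UL123 (IE), UL54/UL84 (E) and UL55/UL75 (L) primers with a β-actin control, and products were read on ethidium bromide agarose gels.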

Assay [8] concerns Human betaherpesvirus 5. Kind of assay: Antiviral activity against 0.1 MOI human cytomegalovirus AD169 infected in human HFF assessed as inhibition of immediate early phase UL123 mRNA expression after 16 hrs by RT-PCR analysis. Type of assay: functional, organism-based. The gist of the method:
as §2

The test system of assay [9] is Human betaherpesvirus 5. Nature of the assay: Antiviral activity against 0.1 MOI human cytomegalovirus AD169 infected in human HFF assessed as inhibition of immediate early phase P72 protein expression after 24 hrs by Western blot analysis. The class given is functional, organism-based. The gist of the method: (§3)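 HFF infected with HCMV AD169 at MOI 0.1 PFU/cell, treated with 50 µM compound or 0.2% DMSO. ActD 5 µg/ml, CHX 75 µg/ml and FOS 750 µM served as controls. Harvests at 24, 48 and 72 h p.i. were lysed in NP-40 buffer, then SDS-PAGE and PVDF blotting. Probes were anti-IE1/IE2 (p72/p86) MAb or anti-UL55, then HRP secondary and ECL. β-actin reprobe was the internal control.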
(In general: In western blotting, separated proteins are transferred to a membrane and probed.)

Assay [10] deals with Human betaherpesvirus 5. Nature of the assay: Antiviral activity against 0.1 MOI human cytomegalovirus AD169 infected in human HFF assessed as inhibition of immediate early phase P86 protein expression after 24 hrs by Western blot analysis. The class given is functional, organism-based. The gist of the method:
as §3

Assay [11] concerns Human betaherpesvirus 5. Nature of the assay: Antiviral activity against 0.1 MOI human cytomegalovirus AD169 infected in human HFF assessed as inhibition of late phase UL55 protein expression after 72 hrs of infection by Western blot analysis. The class given is functional, organism-based. The gist of the method:
as §3

Assay [12] concerns Human betaherpesvirus 5. Nature of the assay: Antiviral activity against 0.1 MOI human cytomegalovirus AD169 infected in human U373-MG cells expressing UL54-EGFP reporter assessed as inhibition of EGFP expression after 48 hrs of infection by confocal fluorescence microscopy. The class given is functional, organism-based. Conditions: U-373MG ATCC. Put shortly:
(§4)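 Stable U373-MG reporter cells were seeded on coverslips at 3×10^5 per well and infected with AD169 at MOI 0.1 or 0.5. They were then treated with 50 µM drug, 5 µM fomivirsen (also given 1 h before and during infection) or 0.2% DMSO. At 48 h p.i. cells were fixed in 4% paraformaldehyde for 15 min, and EGFP-positive cells were counted by confocal microscopy at 20×.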

Assay [13] concerns Human betaherpesvirus 5. Kind of assay: Antiviral activity against 0.1 MOI human cytomegalovirus AD169 infected in human U373-MG cells expressing UL112/113-EGFP reporter assessed as inhibition of EGFP expression after 48 hrs of infection by confocal fluorescence microscopy. The class given is functional, organism-based. Conditions: U-373MG ATCC. Put shortly: as §4
Assay [14] has as its system Human betaherpesvirus 5. Kind of assay: Antiviral activity against 0.5 MOI human cytomegalovirus AD169 infected in human U373-MG cells expressing UL54-EGFP reporter assessed as inhibition of EGFP expression after 48 hrs of infection by confocal fluorescence microscopy. The class given is functional, organism-based. To be noted: U-373MG ATCC. Put shortly:
as §4

Assay [15] has as its system Human betaherpesvirus 5. Kind of assay: Antiviral activity against 0.5 MOI human cytomegalovirus AD169 infected in human U373-MG cells expressing UL112/113-EGFP reporter assessed as inhibition of EGFP expression after 48 hrs of infection by confocal fluorescence microscopy. The class given is functional, organism-based. To be noted: U-373MG ATCC. The gist of the method:
as §4

Assay [16] deals with Human betaherpesvirus 5. Kind of assay: Antiviral activity against 0.1 MOI human cytomegalovirus AD169 infected in human HFF assessed as virus yield reduction by yield reduction assay. Type of assay: functional, organism-based. Conditions: Human betaherpesvirus 5, AD169.
In assay [17] the test system is Human betaherpesvirus 5. Nature of the assay: Antiviral activity against 0.01 MOI human cytomegalovirus AD169 infected in human HFF assessed as virus yield reduction by yield reduction assay. The class given is functional, organism-based. Conditions: Human betaherpesvirus 5, AD169.
In assay [18] the test system is Human betaherpesvirus 5. Nature of the assay: Antiviral activity against human cytomegalovirus AD169 in human HFF assessed as reduction of viral attachment to fibroblast at 4 degC. Type of assay: functional, organism-based. Put shortly:
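Prechilled HFF monolayers received 100 PFU AD169 together with graded compound or heparin control for 2 or 4 h at 4°C. Cells were washed with cold PBS, overlaid with compound-free 0.6% methylcellulose medium and kept 10 days at 37°C. Plaques were stained with crystal violet and counted. Three experiments were run in duplicate; mean ± SD.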

For assay [19], the system named is Human betaherpesvirus 5. Kind of assay: Antiviral activity against human cytomegalovirus AD169 in human HFF assessed as reduction of viral entry into fibroblast after 2 hrs at 37 degC. Conditions: Human betaherpesvirus 5, AD169, 2 h.
For assay [20], the system named is Human betaherpesvirus 5. Kind of assay: Antiviral activity against 1 MOI human cytomegalovirus AD169 infected in human HFF assessed as inhibition of viral replication up to 30 hrs post infection.
Assay [21] has as its system Human betaherpesvirus 5. Kind of assay: Antiviral activity against 0.1 MOI human cytomegalovirus AD169 infected in human HFF assessed as inhibition of early phase UL54 mRNA expression after 16 hrs by RT-PCR analysis.
The subject of assay [22] is Human betaherpesvirus 5. Kind of assay: Antiviral activity against 0.1 MOI human cytomegalovirus AD169 infected in human HFF assessed as inhibition of early phase UL84 mRNA expression after 16 hrs by RT-PCR analysis.
The test system of assay [23] is Human betaherpesvirus 5. Kind of assay: Antiviral activity against 0.1 MOI human cytomegalovirus AD169 infected in human cells expressing UL54-EGFP reporter assessed as inhibition of IE2 transactivating activity after 48 hrs of infection by confocal fluorescence microscopy.
For assay [24], the system named is Human betaherpesvirus 5. Kind of assay: Antiviral activity against 0.1 MOI human cytomegalovirus AD169 infected in human cells expressing UL112/113-EGFP reporter assessed as inhibition of IE2 transactivating activity after 48 hrs of infection by confocal fluorescence microscopy.
Assay [25] has as its system Human betaherpesvirus 5. Nature of the assay: Antiviral activity against human cytomegalovirus AD169 in human HFF assessed as reduction of viral attachment to fibroblast after 2 hrs at 37 degC. Type of assay: functional, organism-based.

Take `Nc1cc2c(=O)c(C(=O)O)cn(C3CC3)c2cc1N1CCN(c2ccccn2)CC1`: the results for the EC50 in the assay with Human betaherpesvirus 5 [1], with Human betaherpesvirus 5 [5] and in the assay on Human betaherpesvirus 5 [19] were 900 nM, 8.6 µM and above 25 µM, respectively. Also, the “Selectivity Index” value in assay [2] turned out to be 479. For the same compound, the IC50 in [3] and in assay [4] was above 100 µM throughout. Further, the EC90 with Human betaherpesvirus 5 [6] was 51.9 µM; in the assay with Human betaherpesvirus 5 [16], 34.7 µM; in the assay on Human betaherpesvirus 5 [17], 8.5 µM. In addition, the inhibition entry in the assay on Human betaherpesvirus 5 [7], in the assay on Human betaherpesvirus 5 [8], in the assay on Human betaherpesvirus 5 [9] and with Human betaherpesvirus 5 [10] was “inactive” each time. In addition, the inhibition result in the assay with Human betaherpesvirus 5 [11], in the assay with Human betaherpesvirus 5 [12], in the assay on Human betaherpesvirus 5 [13], in the assay with Human betaherpesvirus 5 [14], in the assay with Human betaherpesvirus 5 [15] and with Human betaherpesvirus 5 [21] was “Active” each time. Moreover, the inhibition result with Human betaherpesvirus 5 [22], in the assay with Human betaherpesvirus 5 [23] and with Human betaherpesvirus 5 [24] was “Active” in each case. Moreover, in the assay on Human betaherpesvirus 5 [18], the outcome was inactive. Moreover, the outcome with Human betaherpesvirus 5 [20] was Active.

Regarding `Cc1cn([C@H]2C[C@H](OP(O)(=S)OC[C@H]3O[C@@H](n4ccc(N)nc4=O)C[C@@H]3OP(O)(=S)OC[C@H]3O[C@@H](n4cnc5c(=O)[nH]c(N)nc54)C[C@@H]3OP(O)(=S)OC[C@H]3O[C@@H](n4cc(C)c(=O)[nH]c4=O)C[C@@H]3OP(O)(=S)OC[C@H]3O[C@@H](n4ccc(N)nc4=O)C[C@@H]3OP(O)(=S)OC[C@H]3O[C@@H](N4C(=O)C5N=CNC5N=C4N)C[C@@H]3OP(O)(=S)OC[C@H]3O[C@@H](n4cc(C)c(=O)[nH]c4=O)C[C@@H]3OP(O)(=S)OC[C@H]3O[C@@H](n4cc(C)c(=O)[nH]c4=O)C[C@@H]3OP(O)(=S)OC[C@H]3O[C@@H](n4cc(C)c(=O)[nH]c4=O)C[C@@H]3OP(O)(=S)OC[C@H]3O[C@@H](n4cc(C)c(=O)[nH]c4=O)C[C@@H]3OP(O)(=S)OC[C@H]3O[C@@H](N4C=NC5C(=O)NC(N)=NC54)C[C@@H]3OP(O)(=S)OC[C@H]3O[C@@H](n4cc(C)c(=O)[nH]c4=O)C[C@@H]3OP(O)(=S)OC[C@H]3O[C@@H](n4ccc(N)nc4=O)C[C@@H]3OP(O)(=S)OC[C@H]3O[C@@H](N4C=NC5C(=O)NC(N)=NC54)C[C@@H]3OP(O)(=S)OC[C@H]3O[C@@H](n4cc(C)c(=O)[nH]c4=O)C[C@@H]3OP(O)(=S)OC[C@H]3O[C@@H](n4cc(C)c(=O)[nH]c4=O)C[C@@H]3OP(O)(=S)OC[C@H]3O[C@@H](n4cc(C)c(=O)[nH]c4=O)C[C@@H]3OP(O)(=S)OC[C@H]3O[C@@H](n4cc(C)c(=O)[nH]c4=O)C[C@@H]3OP(O)(=S)OC[C@H]3O[C@@H](n4cnc5c(=O)[nH]c(N)nc54)C[C@@H]3OP(O)(=S)OC[C@H]3O[C@@H](n4cc(C)c(=O)[nH]c4=O)C[C@@H]3OP(O)(=S)OC[C@H]3O[C@@H](n4ccc(N)nc4=O)C[C@@H]3OP(O)(=S)OC[C@H]3O[C@@H](N4C=NC5C(=O)NC(N)=NC54)C[C@@H]3OP(O)(=S)OC[C@H]3O[C@@H](n4cc(C)c(=O)[nH]c4=O)C[C@@H]3OP(O)(=S)OC[C@H]3O[C@@H](n4cc(C)c(=O)[nH]c4=O)C[C@@H]3O)[C@@H](CO)O2)c(=O)[nH]c1=O` (stereo not given in full), in the assay with Human betaherpesvirus 5 [25], the outcome was Active.
